Assay outcomes deposited in PubChem by several laboratories.
HIV Rev-RRE inh: inhibitors of HIV-1 Rev-RRE RNA interaction | P05866 | Rev peptide-RRE RNA binding, FRET | inhibition, % at 8 µM | hit rate 0.79% among 97,000;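 active = inhibition above the screen-wide mean plus 3 SD, cut at about 35% in these data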;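 note: 0% = median DMSO wells and 100% = median Neomycin B control wells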
Target sequence (P05866 whole entry, looked up): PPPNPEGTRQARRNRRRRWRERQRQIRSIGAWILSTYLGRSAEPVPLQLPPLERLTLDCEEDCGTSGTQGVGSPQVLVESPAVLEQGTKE
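Test system – labelled RRE RNA duplex and labelled Rev peptide · Reagent – labelled Rev peptide · Doses – one concentration, 8 µM nominal · Incubation – 5 + 15 min at 25 °C · Signal – FRET fluorescence readout · Read-out basis – % inhibition of FRET ratio versus controls · Control set – DMSO wells as 0% and neomycin B wells as 100% inhibition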
CYP2C9 inhib: blocks human cytochrome P450 2C9. hit rate 20% among 96,000. CYP2C9 Supersomes, luciferin-H conversion, luminescence. P11712. inhibition, % at 5 µM;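 active = blocking of liver enzyme CYP2C9 beyond about 50% at 5 µM, limit read from the data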
Target sequence (P11712 whole entry, looked up): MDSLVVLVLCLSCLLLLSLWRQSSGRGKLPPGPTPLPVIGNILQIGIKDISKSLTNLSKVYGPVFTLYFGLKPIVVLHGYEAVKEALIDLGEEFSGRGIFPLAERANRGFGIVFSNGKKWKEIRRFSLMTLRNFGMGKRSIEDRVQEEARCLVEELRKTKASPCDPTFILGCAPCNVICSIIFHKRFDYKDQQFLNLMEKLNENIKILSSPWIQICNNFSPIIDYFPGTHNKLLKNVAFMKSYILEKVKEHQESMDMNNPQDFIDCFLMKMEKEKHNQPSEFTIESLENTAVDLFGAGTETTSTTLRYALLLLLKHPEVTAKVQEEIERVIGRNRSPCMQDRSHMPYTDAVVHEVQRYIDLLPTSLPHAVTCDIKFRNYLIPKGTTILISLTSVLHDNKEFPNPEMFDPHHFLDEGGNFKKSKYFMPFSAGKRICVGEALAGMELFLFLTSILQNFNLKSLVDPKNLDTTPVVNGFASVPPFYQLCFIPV
CYP2C19 act: activators of human cytochrome P450 2C19; P33261; recombinant CYP2C19, luciferin-H EGE luminescence; hits give high values; 0 = fully inhibited enzyme, 1 = untreated enzyme; activation factor at 5 µM; 96,000 tested, under 10 active; AID 1025;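 active = activation factor of at least 2 at 5 µM in the primary screen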;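 note: 0 = wells with 2.5 mM tranylcypromine and 1 = vehicle-only wells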
CYP2C19 inhib: human CYP2C19 inhibition; P33261; CYP2C19 Supersomes, luciferin-H EGE luminescence, 30 min; inhibition, % at 5 µM; hit rate 21% among 96,000;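 active = CYP2C19 inhibition above a set limit at 5 µM in the primary screen, cut at about 50% in these data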;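 note: plate controls were negative control wells for no effect and 2.5 mM tranylcypromine positive control for full effect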
CYP2C9 act: CYP2C9 (human) activation; P11712; recombinant CYP2C9, luciferin-H conversion, luminescence; hits give high values; factor 1 = untreated enzyme, 0 = blocked; activation factor at 5 µM; hit rate 1.4% among 96,000; AID 1024;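 active = activation factor of 2 or more for CYP2C9 at a 5 µM dose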;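 note: 0 = sulfaphenazole-blocked wells and 1 = vehicle-only wells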
Cav32 inh: human Cav3.2 channel inhibition, primary screen | O95180 | Cav3.2-expressing cells, Fluo-4 calcium fluorescence FDSS; hits give low values | B-score at 10 µM | hit rate 4% among 100,000;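 active = single-dose well whose peak fluorescence ratio is a statistical outlier from its plate by either plate-standardised score or position-corrected B-score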
* marks the source's active call; other numbers are inactive results; . = no result given. This is a sample that favours compounds with a hit; in the whole collection about 27% have one here.

SMILES	HIV Rev-RRE inh	CYP2C9 inhib	CYP2C19 act	CYP2C19 inhib	CYP2C9 act	Cav32 inh
COc1ccc(NC(=O)Nc2ccc(N3CCCC3=O)cc2)cc1OC	.	-4.5	1.1	-7.1	1	1.24
CCOC(=O)c1cnc(SC)nc1Oc1cccc(NS(=O)(=O)c2ccc(F)cc2)c1	6.1	76.9*	0.7	25.6	0.2	-1.84
CCN1CCN(c2nc(SC)nc3sc4c(c23)CC(C)(C)OC4)CC1	.	56.6*	0.6	42.8	0.4	-0.787
O=C1CCCN1CN(C(=O)c1ccc2c(c1)OCO2)c1ccc(F)cc1	3.3	2.0	0.9	13.8	1	0.492
CCOc1cc(C2CC(=O)N3CN(C4CCCCC4)CSC3=C2C#N)ccc1O (configuration not stated)	5.5	82.0*	0.5	53.1*	0.2	0.308
CC/C(C)=C1\SC(N2CCOCC2)=NC1=O	4.9	1.8	1	4.2	1	1.25
CCn1c(COc2ccccc2C(N)=O)nc2ccccc21	1.7	.	.	.	.	0.809
O=C1C2C3C=CC(C3)C2C(=O)N1c1n[nH]c(CCc2ccccc2)n1 (configuration not stated)	1.7	2.1	1	-1.7	1	0.801
COc1ccc(OC)c(NC(=O)CSc2nnc(CNC(=O)COc3ccc(Cl)cc3)o2)c1	8.4	-9.8	0.4	60.7*	1.1	-3.02
CCOC(=O)c1c(C)oc2ccc(O)cc12	11.6	-169.8	0.9	7.8	2.7*	-0.122
O=C(COC(=O)C1COc2ccccc2O1)NC(=O)Nc1ccc2c(c1)OCCO2 (configuration not stated)	12.4	66.8*	0.7	30.1	0.3	0.269
Clc1ncc(CN2CCN(Cc3ccccc3)CC2)s1	1.6	7.7	0.3	74.2*	0.9	0.848
COc1cccc2[nH]c3c(N4CCC(C)CC4)ncnc3c12	12.3	4.2	0.8	16.3	1	-0.696
Cc1c(C(=O)c2ccc(Cl)cc2Cl)cnc2cc3c(cc12)OCO3	8.3	.	.	.	.	-4.03*
CCOC(=O)/C=C(\C)Nc1cc(C)nn1-c1ccccc1	.	-9.7	1	3.2	1.1	-0.445
Cc1ccc(S(=O)(=O)N(C)c2ccc(OCC(=O)O)cc2)cc1	7.1	33.9	1	-0.8	0.7	0.302
C=CCOC(=O)N1CCN(c2cccc(C(F)(F)F)c2)CC1	13.6	79.5*	0	95.9*	0.2	-1.53
S=C(NCc1ccco1)N1CCN(C(c2ccccc2)c2ccccc2)CC1	-5.6	71.8*	0.7	34.9	0.3	-1.14
Cc1nn(C)c(C)c1S(=O)(=O)N(CC(=O)Nc1ccccn1)c1ccc(C(C)C)cc1	.	.	.	.	.	0.103
O=C(NC1(C(F)(F)F)N=C(c2ccccc2)NC1=O)c1ccc(Cl)cc1Cl (configuration not stated)	1.4	16.4	0.8	23.3	0.8	0.175
Cc1ccc(NC(=O)NC2(C(=O)NCc3ccccc3)CCCCC2)cc1	6.5	34.1	0.6	39.3	0.7	-0.0232
O=C(Nc1ccc(N2CCOCC2)nc1)c1ccc(Cl)cc1	10.3	-14.3	1.1	-5.7	1.1	.
CCOC(=O)C1CCCN(C(=O)c2cn(CC)c3ccc(S(=O)(=O)N4CCCC4)cc3c2=O)C1 (configuration not stated)	-3.2	11.0	1	4.6	0.9	0.978
NC(=O)CSc1nnc(Cn2c(=O)sc3ccccc32)n1-c1ccccc1	.	.	.	.	.	0.179
COc1ccc(NCc2ccc(OC)c(OC)c2)cc1	0.2	13.7	0.3	72.8*	0.9	0.91
SMILES	HIV Rev-RRE inh	CYP2C9 inhib	CYP2C19 act	CYP2C19 inhib	CYP2C9 act	Cav32 inh
Nn1c(SCC(=O)N2CCCc3ccccc32)nnc1-c1ccccc1	4.5	-3.0	0.8	23.2	1	.
CCOC(=O)C1=C(C)C(c2ccccc2OC)NC(=O)N1 (configuration not stated)	10.4	-2.7	1	3.5	1	-0.2
CCCC(=O)Nc1nc(C)c(-c2csc(Nc3cc(OC)ccc3OC)n2)s1	0.8	77.8*	0.8	20.0	0.2	0.972
O=C(NCCC(c1ccccc1)c1ccccc1)c1ccc(Br)o1	13.7	74.5*	0.3	66.7*	0.3	-6.46*
Cc1cc(NC(=O)COc2ncnc3sc(C)c(C)c23)no1	3.0	-7.3	1	1.6	1.1	-0.0465
OC1CC(c2ccco2)NC2(CCCCC2)C1 (configuration not stated)	.	-25.8	1.2	-17.5	1.3	-0.182
O=C1c2ccc(-c3nc4ccccc4o3)cc2C(=O)N1Cc1cccnc1	12.8	.	.	.	.	1.59
CCOC(=O)c1c(C)oc2c1cc(O)c1ccccc12	12.2	72.6*	0.7	33.4	0.3	0.481
CN(CC(=O)NCc1ccc(Cl)cc1)S(=O)(=O)c1cccc2cccnc12	3.1	-72.0	0.5	45.2	1.7	-0.0206
CCN(CC)C(=O)c1cc(-c2ccc(Br)cc2)on1	5.5	3.7	1	4.0	1	-1.04
CS(=O)(=O)N(CC(=O)N1CCN(c2ccccc2)CC1)c1cccc(Br)c1	3.9	-179.1	0.4	64.1*	2.8*	-2.51
CC1(C)Cc2c(sc3nc(SCC(=O)NCc4ccco4)n(-c4ccccc4)c(=O)c23)CS1	16.7	53.9*	0.7	25.7	0.5	-2.61
O=C(COc1ccc(F)c(Cl)c1)c1ccc[nH]1	0.9	12.5	0.3	74.3*	0.9	-1.07
COc1ccc(OC)c(N(CC(=O)Nc2cccnc2)S(=O)(=O)c2ccc(C)cc2)c1	6.6	94.0*	0	95.1*	0.1	.
Cc1cc(C)nc(NC(=O)/C=C/c2ccccc2Cl)n1	2.1	-0.3	0.8	20.9	1	0.459
Cn1c(=O)[nH]c(=O)c2[nH]c(CN3CCN(C(=O)c4ccco4)CC3)nc21	7.6	4.9	1.1	-7.1	1	0.398
O=C(NCCCN1CCOCC1)C(Sc1ccccc1)c1ccccc1 (configuration not stated)	3.1	-8.9	0.7	34.4	1.1	1.75
COc1ccc(OC)c(C(=O)c2oc3ccccc3c2NC(C)=O)c1	8.3	48.8	0	98.1*	0.5	-0.276
Cc1nn(Cc2ccccc2)c(Cl)c1C(=O)OCc1nnc(-c2ccc(Cl)cc2)o1	4.7	61.6*	0.6	39.8	0.4	-7.26*
COC(=O)NCC12CC3CC(C1)CC(CNC(=O)OC)(C3)C2	.	-12.9	0.6	37.5	1.1	0.115
COc1ccc(NC(=O)CC2CCCCC2)cc1OC	-3.0	23.4	0.1	93.6*	0.8	0.273
O=C1CC(=C2c3ccccc3-c3ccccc32)C(=O)N1CCN1CCN(c2cccc(Cl)c2)CC1	9.0	.	.	.	.	-0.7
